The subject of one assay is C. parvum HNJ-1 strain. As to the kind of experiment: Initial epigenetic library compound screening for C. parvum. It counts as cell-based, Cryptosporidium parvum. The settings on record: for Parasite inhibition (%) (primary screening): 5 μM, 48 h, HCT-8 cells, vs DMSO, single experiment, single replicate; for inhibition at 5 µM: Cryptosporidium parvum, HCT-8, 48 h, read-out: Parasite inhibition (%) (primary screening).

Assay [1] deals with C. parvum. In kind it is cell-based, Cryptosporidium parvum. The settings on record: for Parasite inhibition (%): C. parvum, 5 μM, HCT-8 cells, compound present from inoculation, 48 h; for inhibition at 5 µM: Cryptosporidium parvum, HCT-8, 48 h, read-out: Parasite inhibition (%).
Another assay concerns HCT-8 cells. As to the kind of experiment: Cytotoxicity to HCT-8 cells. It counts as cell-based, human. The conditions noted are these: read-out: Host cell IC50.
Assay [2] deals with C. parvum. The settings on record: read-out: IC50 against C. parvum, ref Bessoff et al., 2013, cited from earlier work.
Assay [3] relates to C. parvum. As to the kind of experiment: C. parvum growth when compound is added after invasion of host cells. In kind it is cell-based, Cryptosporidium parvum. The settings on record: 5 μM added after 3 h invasion, further 45 h, compared with DMSO control. The gist of the method:
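HCT-8 cells (2 × 10^4/well) grown 24 h, infected with 5 × 10^4 HNJ-1 oocysts in RPMI-1640 for 3 h; test compound (5 μM) or DMSO then added for 45 h; nitazoxanide 5 μM as control. Methanol-fixed, BSA-blocked, Sporo-Glo stained; 42 fields/well imaged at 20×, parasites and nuclei counted automatically; relative to DMSO. Triplicate wells, three independent experiments.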

Assay [4] concerns C. parvum. The conditions noted are these: 100 or 200 mg/kg; ref Theodos et al., 1998; cited from earlier work.
Assay [5] relates to acetylated histone H3K9 of C. parvum sporozoites. As to the kind of experiment: Acetylated histone in extracellular parasites. It counts as cell-based, Cryptosporidium parvum. The settings on record: Fig. 4A, 10 μM, incubation 30 min.
Assay [6] concerns C. parvum. The conditions noted are these: ref Darkin-Rattray et al., 1996; cited from earlier work.
In another assay the test system is T. gondii RH-2F. The assay can be described thus: T. gondii growth assay. The settings on record: 5 μM, positive control, HFF cells, 48 h. In kind it is cell-based, Toxoplasma gondii.

Structures are written as SMILES. Like-named read-outs stand apart in the source and are kept apart here.

These results are taken from publication PMC7593347 (International Journal for Parasitology: Drugs and Drug …, 2020).

As usually defined, the IC50 is the concentration that gives 50% inhibition. As a reminder, the inhibition is the relative decrease from the control value, in per cent.

`CN(C)c1ccc(C(=O)NCCCCCCC(=O)NO)cc1` [M-344]: in the assay on C. parvum HNJ-1 strain, the “Parasite inhibition (%) (primary screening)” value is recorded as 71%. Further, the “Parasite inhibition (%)” value with C. parvum [1] is given as 71.3 ± 1.7%. The IC50 with HCT-8 cells (HCT-8 cells, 48 h) was found to be 2.3 ± 0.2 µM.

On to `CC(=O)Oc1ccccc1C(=O)Nc1ncc([N+](=O)[O-])s1` [nitazoxanide], for which the concentration for half-maximal inhibition (IC50) is 3.7 µM in the assay with C. parvum [2] and roughly 3.7 µM in the assay with C. parvum [2] (listed as Nitazoxanide). For the same compound, in the assay with C. parvum [3], the “relative number of C. parvum” value was 44.9 ± 7.3%. Moreover, the “reduction of the parasite in C. parvum-infected SCID mice” value with C. parvum [4] was “ineffective”. In addition, the “Density of bands of H3K9Ac/H3 normalized by the loading control” value in assay [5] was “increased”.

For the compound `O=C(CCCCCN1C(=O)c2cccc3cccc(c23)C1=O)NO` [Scriptaid], the inhibition at 5 µM in the assay with C. parvum HNJ-1 strain is 10%. Besides, in the assay on C. parvum [1], the “Parasite inhibition (%)” value is “did not inhibit the growth” and the inhibition at 5 µM came out at 4 ± 5.7%. Besides, in the assay on HCT-8 cells (Homo sapiens, HCT-8, 48 h), the IC50 was 11.9 ± 1.3 µM.

In the case of `O=C1c2ccccc2C(=O)c2c(NCCc3ccc(O)cc3)ccc(NCCc3ccc(O)cc3)c21` [BML-266], the “Parasite inhibition (%) (primary screening)” value in the assay on C. parvum HNJ-1 strain is listed as 97%. Also, the “Parasite inhibition (%)” value in the assay with C. parvum [1] stood at 64.7 ± 3.9%. Besides, in the assay with HCT-8 cells (HCT-8 cells, 48 h), the IC50 came out at 51.2 ± 0.6 µM.

`CC(/C=C/C(=O)NO)=C\[C@@H](C)C(=O)c1ccc(N(C)C)cc1` [TrichostatinA]: the “Parasite inhibition (%) (primary screening)” value with C. parvum HNJ-1 strain came to 76%. The “Parasite inhibition (%)” value in the assay with C. parvum [1] was 75.7 ± 0.8%. The IC50 with HCT-8 cells (HCT-8 cells, 48 h) is 1.6 ± 0.1 µM.

Consider `O=C(/C=C/C#Cc1cccc(NS(=O)(=O)c2ccccc2)c1)NO` [Oxamflatin], for which the inhibition at 5 µM in the assay with C. parvum HNJ-1 strain was determined as 100%; in the assay with C. parvum [1] it was 49.8 ± 4%. Besides, the IC50 in the assay with HCT-8 cells (Homo sapiens, HCT-8, 48 h) was 2.5 ± 0.1 µM.

With `CCC(=O)CCCCC[C@@H]1NC(=O)[C@H]2CCCCN2C(=O)[C@H]([C@@H](C)CC)NC(=O)[C@H](Cc2cn(OC)c3ccccc23)NC1=O` [Apicidin], the inhibition at 5 µM in the assay with C. parvum HNJ-1 strain was found to be 83%; in the assay with C. parvum [1], 83.5 ± 1.4%. In addition, the “minimum concentration at which all C. parvum growth was inhibited” value with C. parvum [6] is 45 µM. In addition, the IC50 in the assay on HCT-8 cells (Homo sapiens, HCT-8, 48 h) worked out at 1.5 ± 0.1 µM.

On to `O=Nc1ccc(O)c2ncccc12` [NSC-3852], for which the “Parasite inhibition (%) (primary screening)” value with C. parvum HNJ-1 strain was 88%. Besides, in the assay on C. parvum [1], the “Parasite inhibition (%)” value is given as 64.4 ± 0.4%. In addition, the IC50 in the assay with HCT-8 cells (HCT-8 cells, 48 h) stood at 36.7 ± 1 µM.

Consider `CCc1nc(N)nc(N)c1-c1ccc(Cl)cc1` [pyrimethamine], for which, in the assay on T. gondii RH-2F, the “growth of T. gondii” value was “completely inhibited”.

In the case of `CC(=O)Nc1ccc(C(=O)Nc2ccccc2N)cc1` [CI-994], the inhibition at 5 µM was 88% in the assay on C. parvum HNJ-1 strain and -15.7 ± 8.4% with C. parvum [1]. The “Parasite inhibition (%)” value in the assay on C. parvum [1] was “no effect on growth inhibition”. Besides, the IC50 with HCT-8 cells (Homo sapiens, HCT-8, 48 h) was found to be 24.6 ± 2.4 µM.
